Experimental data from ChEMBL document CHEMBL3232750, “Synthesis, structure-activity relationships, and in vitro antibacterial and antifungal activity evaluations of novel pyrazole carboxylic and dicarboxylic acid derivatives” (2014).
Values after ≈ are worked out from the molar mass of the structure shown. Active and inactive are the calls of the source. The calls are words filed in the database; no cut-off is given here.

What was measured:
[1] = tested on: Staphylococcus aureus; assay: Antibacterial activity against methicillin-resistant Staphylococcus aureus at 37 degC after 24 hrs by agar well diffusion assay; assay type: functional
In short: (§1)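 Bacteria kept on Nutrient Agar slants at 4 °C and subcultured before use. Suspensions of 10^8 CFU/mL were swabbed onto Nutrient Agar and the plates dried 40 min at 35 °C. Compounds were dissolved in DMSO starting at 2.5 mg/ml, serially diluted two-fold, and loaded into 6 mm wells. Plates were pre-incubated 2 h at 25 °C, then 24 h at 37 °C. Inhibition zones were read and the MIC taken as the lowest inhibiting concentration. Duplicates were run.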

[2] = tested on: Staphylococcus aureus; assay: Antibacterial activity against Staphylococcus aureus at 30 ug/disc at 37 degC after 24 hrs by agar well diffusion assay; assay type: functional; settings: read-out: DIZ
In short: (§2)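 Positive-control antibiotic disc on Nutrient Agar swabbed with 10^8 CFU/mL bacteria. Plates pre-incubated 2 h at 25 °C, then 24 h at 37 °C. Inhibition zone diameter measured in mm. Duplicate.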

[3] = tested on: Escherichia coli; assay: Antibacterial activity against Escherichia coli at 30 ug/disc at 37 degC after 24 hrs by agar well diffusion assay; assay type: functional; settings: read-out: DIZ; in short: as §2
[4] = tested on: Candida tropicalis; assay: Antifungal activity against Candida tropicalis at 100 U/disc at 25 degC after 48 hrs by agar well diffusion assay; assay type: functional, organism-based
In short: (§3)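 Yeasts kept on Sabouraud Dextrose Agar slants at 4 °C and subcultured before use. Suspensions of 10^7 CFU/mL were swabbed onto Sabouraud Dextrose Agar and the plates dried 40 min at 35 °C. The nystatin positive-control disc carried 100 U. Plates were pre-incubated 2 h at 25 °C, then incubated 48 h at 25 °C. The growth-inhibition zone diameter was measured in mm, in duplicate.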

[5] = tested on: Candida parapsilosis; assay: Antifungal activity against Candida parapsilosis at 100 U/disc at 25 degC after 48 hrs by agar well diffusion assay; assay type: functional, organism-based; in short: as §3
[6] = tested on: Nakaseomyces glabratus; assay: Antifungal activity against Candida glabrata at 100 U/disc at 25 degC after 48 hrs by agar well diffusion assay; assay type: functional, organism-based; in short: as §3
[7] = tested on: Pseudomonas aeruginosa; assay: Antibacterial activity against Pseudomonas aeruginosa at 37 degC after 24 hrs by agar well diffusion assay; assay type: functional, organism-based
In short: (§4)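 Compounds dissolved in DMSO at 2.5 mg/ml initial concentration, then serially diluted two-fold in DMSO. Nutrient Agar plates were swabbed with 10^8 CFU/mL bacteria and dried about 40 min at 35 °C. Solution was placed in 6 mm wells, then 2 h pre-incubation at 25 °C and 24 h at 37 °C. MIC is the lowest concentration giving a growth-inhibition zone around the well. Duplicate.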

[8] = tested on: Escherichia coli; assay: Antibacterial activity against Escherichia coli at 37 degC after 24 hrs by agar well diffusion assay; assay type: functional, organism-based; in short: as §4
[9] = tested on: Enterococcus; assay: Antibacterial activity against vancomycin-resistant Enterococcus species at 37 degC after 24 hrs by agar well diffusion assay; assay type: functional, organism-based; in short: as §1
[10] = tested on: Staphylococcus aureus; assay: Antibacterial activity against Staphylococcus aureus at 37 degC after 24 hrs by agar well diffusion assay; assay type: functional; in short: as §4
[11] = tested on: Nakaseomyces glabratus; assay: Antifungal activity against Candida glabrata at 25 degC after 48 hrs by agar well diffusion assay; assay type: functional
In short: (§5)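 Yeast suspensions of 10^7 CFU/mL were swabbed onto Sabouraud Dextrose Agar and dried about 40 min at 35 °C. Compounds were dissolved in DMSO (2.5 mg/ml initial) and diluted two-fold in DMSO, then loaded into 6 mm wells. Plates: 2 h pre-incubation at 25 °C, then 48 h at 25 °C. MIC read as the lowest concentration inhibiting growth around the well, in duplicate. The C. albicans clinical isolate came from a hospitalized patient at Eskisehir Osmangazi University hospital; the standard strain came from a culture collection.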

[12] = tested on: Candida albicans; assay: Antifungal activity against Candida albicans ESOGU at 25 degC after 48 hrs by agar well diffusion assay; assay type: functional; in short: as §5
[13] = tested on: Candida albicans; assay: Antifungal activity against Candida albicans at 25 degC after 48 hrs by agar well diffusion assay; assay type: functional; in short: as §5
[14] = tested on: Candida tropicalis; assay: Antifungal activity against Candida tropicalis at 25 degC after 48 hrs by agar well diffusion assay; assay type: functional; in short: as §5
[15] = tested on: Candida parapsilosis; assay: Antifungal activity against Candida parapsilosis at 25 degC after 48 hrs by agar well diffusion assay; assay type: functional; in short: as §5

Molecule | Activity [1] | zone of inhibition at 30 µg/disc [2] | zone of inhibition at 30 µg/disc [3] | inhibition zone (IZ) [4] | inhibition zone (IZ) [5] | inhibition zone (IZ) [6] | Activity [7] | Activity [8] | Activity [9] | Activity [10] | Activity [11] | MIC [12] | MIC [13] | Activity [14] | Activity [15]
CO/N=C(\C(=O)N[C@@H]1C(=O)N2C(C(=O)O)=C(COC(C)=O)CS[C@H]12)c1csc(N)n1 [CEFOTAXIME] | inactive | 35 mm | 45 mm |  |  |  |  |  |  |  |  |  |  |  | 
NYSTATIN |  |  |  | 19 mm | 19 mm | 24 mm |  |  |  |  |  |  |  |  | 
CCNC(=S)NC(=O)c1nn(-c2cccc([N+](=O)[O-])c2)c(-c2ccccc2)c1C(=O)NC(=S)NCC | inactive |  |  |  |  |  | inactive | inactive | inactive | inactive | inactive | 25 µg/mL (≈ 47.6 µM) | 25 µg/mL (≈ 47.6 µM) | inactive | inactive
